# From PubChem BioAssay AID488936 (Broad Institute, 2010)
# Active and inactive are the calls of the source.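 How the source made its calls: active means compounds lowering caspase luminescence whose fitted AC50 is at most ten times their top valid dose; inconclusive means flat partial inhibition or a poor quality curve fit; inactive means the rest.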
# System: not listed separately
# Assay: reduction of caspase-3/7 signal in INS-1E – INS-1E rat cells, dry powder, set 2, orthogonal assay for beta-cell apoptosis inhibitor project, dose response (AID 488936)
# Conditions: INS-1E cytokine-induced caspase-3/7 luminescence, 48 h; at 23.5 µM (top of the series)
# Procedure, shortened: (§1)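 Assay system: rat INS-1E insulinoma cells; Reagent: IFN-gamma, TNF-alpha and IL-1β cytokine cocktail; Control set: SAHA positive control; Measure: IC50 of caspase-3/7 activity from concentration-response curve; Detection: Luciferase-based luminescence, Caspase-Glo 3/7 reagent; Times: 48 h cytokine and compound exposure, 1 h detection.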
row,Compound,"activity change, negative = inhibition"
1,COc1ccc(S(=O)(=O)N(C)C[C@@H]2Oc3c(NC(=O)Nc4ccc(F)cc4)cccc3C(=O)N([C@@H](C)CO)C[C@H]2C)cc1,-9.69% (inactive)
2,COc1ccc(S(=O)(=O)N(C)C[C@@H]2Oc3c(NC(=O)C4CC4)cccc3C(=O)N([C@@H](C)CO)C[C@H]2C)cc1,-6.93% (inactive)
3,Cc1ccc(S(=O)(=O)N(C)C[C@@H]2Oc3c(NC(=O)Nc4cccc5ccccc45)cccc3C(=O)N([C@H](C)CO)C[C@H]2C)cc1,-12.7% (inactive)

# Same assay, conditions: INS-1E cytokine-induced caspase-3/7 luminescence, 48 h; at 26 µM (top of the series)
row,Compound,"activity change, negative = inhibition"
1,COc1ccc(S(=O)(=O)N(C)C[C@@H]2Oc3c(NC(=O)Nc4cccc5ccccc45)cccc3C(=O)N([C@@H](C)CO)C[C@H]2C)cc1Cl,12.6% (inactive)
2,CNC[C@@H]1Oc2c(NC(=O)Nc3cccc4ccccc34)cccc2C(=O)N([C@@H](C)CO)C[C@H]1C,-6.33% (inactive)
3,COc1ccc(S(=O)(=O)N(C)C[C@@H]2Oc3c(NC(=O)c4ccc(-c5nccs5)cc4)cccc3C(=O)N([C@@H](C)CO)C[C@H]2C)cc1,6.99% (inactive)
4,C[C@@H]1CN([C@@H](C)CO)C(=O)c2cccc(NC(=O)Nc3cccc4ccccc34)c2O[C@H]1CN(C)S(=O)(=O)c1cccs1,4.63% (inactive)
5,C[C@@H]1CN([C@@H](C)CO)C(=O)c2cccc(NC(=O)Nc3cccc4ccccc34)c2O[C@H]1CN(C)CC1CC1,-6.43% (inactive)
6,C[C@@H]1CN([C@@H](C)CO)C(=O)c2cccc(NC(=O)Nc3ccc(F)cc3)c2O[C@H]1CN(C)S(=O)(=O)c1ccc(Cl)cc1,-5.69% (inactive)
7,COc1ccc(S(=O)(=O)N(C)C[C@@H]2Oc3c(NC(=O)Nc4ccc5c(c4)OCO5)cccc3C(=O)N([C@@H](C)CO)C[C@H]2C)cc1,-4.99% (inactive)
8,C[C@@H]1CN([C@@H](C)CO)C(=O)c2cccc(NC(=O)Nc3cccc4ccccc34)c2O[C@H]1CN(C)S(=O)(=O)c1ccc2c(c1)OCO2,-4.01% (inactive)
9,COc1ccc(S(=O)(=O)N(C)C[C@@H]2Oc3c(NC(=O)C4CCCCC4)cccc3C(=O)N([C@@H](C)CO)C[C@H]2C)cc1,-7.12% (inactive)
10,C[C@@H]1CN([C@@H](C)CO)C(=O)c2cccc(NC(=O)Nc3cccc4ccccc34)c2O[C@H]1CN(C)C(=O)NC1CCCCC1,27.4% (inactive)
11,COc1ccc(S(=O)(=O)N(C)C[C@@H]2Oc3c(NS(=O)(=O)c4ccc(F)cc4)cccc3C(=O)N([C@@H](C)CO)C[C@H]2C)cc1,-9.27% (inactive)
12,COc1ccccc1S(=O)(=O)N(C)C[C@@H]1Oc2c(NC(=O)Nc3cccc4ccccc34)cccc2C(=O)N([C@@H](C)CO)C[C@H]1C,-13% (inactive)
13,C[C@@H]1CN([C@@H](C)CO)C(=O)c2cccc(NC(=O)Nc3cccc4ccccc34)c2O[C@H]1CN(C)S(=O)(=O)c1ccc2ncsc2c1,-18.8% (inactive)
14,COc1ccc(S(=O)(=O)N(C)C[C@H]2Oc3c(NC(=O)Nc4cccc5ccccc45)cccc3C(=O)N([C@H](C)CO)C[C@H]2C)cc1,-14.4% (inactive)
15,Cc1ccc(S(=O)(=O)N(C)C[C@@H]2Oc3c(NC(=O)Nc4ccccc4)cccc3C(=O)N([C@H](C)CO)C[C@H]2C)cc1,-10.7% (inactive)
16,C[C@@H]1CN([C@@H](C)CO)C(=O)c2cccc(NC(=O)Nc3cccc4ccccc34)c2O[C@H]1CN(C)S(=O)(=O)c1ccccc1,6.84% (inactive)
17,C[C@@H]1CN([C@H](C)CO)C(=O)c2cccc(NC(=O)Nc3ccccc3)c2O[C@H]1CN(C)S(=O)(=O)c1ccc(F)cc1,-4.27% (inactive)
18,C[C@@H]1CN([C@@H](C)CO)C(=O)c2cccc(NC(=O)Nc3cccc4ccccc34)c2O[C@H]1CN(C)S(=O)(=O)c1cn(C)cn1,-1.53% (inactive)
19,COc1ccc(S(=O)(=O)Nc2cccc3c2O[C@@H](CN(C)S(=O)(=O)c2ccc(OC)cc2)[C@H](C)CN([C@@H](C)CO)C3=O)cc1,-1.2% (inactive)
20,C[C@@H]1CN([C@@H](C)CO)C(=O)c2cccc(NC(=O)Nc3cccc4ccccc34)c2O[C@H]1CN(C)S(=O)(=O)c1ccc2c(c1)oc(=O)n2C,0.941% (inactive)
21,C[C@@H]1CN([C@@H](C)CO)C(=O)c2cccc(NC(=O)Nc3cccc4ccccc34)c2O[C@H]1CN(C)S(=O)(=O)c1ccc(OC(F)(F)F)cc1,100% (inactive)
22,C[C@@H]1CN([C@@H](C)CO)C(=O)c2cccc(NC(=O)Nc3ccccc3)c2O[C@H]1CN(C)S(=O)(=O)c1ccc(F)cc1,-13.5% (inactive)
23,COc1ccc(S(=O)(=O)N(C)C[C@@H]2Oc3c(NC(=O)Nc4cccc5ccccc45)cccc3C(=O)N([C@@H](C)CO)C[C@H]2C)cc1OC,-11.6% (inactive)
24,COc1ccc(S(=O)(=O)N(C)C[C@@H]2Oc3c(NC(=O)Nc4cccc5ccccc45)cccc3C(=O)N([C@@H](C)CO)C[C@H]2C)cc1,-10.2% (inactive)

# System: INS-1E cytokine-induced caspase-3/7 luminescence, 48 h
# Assay: as above
# Conditions: not given
# Procedure, shortened: as §1
row,Compound,AC50
1,C[C@@H]1CN([C@@H](C)CO)C(=O)c2cccc(NC(=O)Nc3cccc(Cl)c3Cl)c2O[C@H]1CN(C)S(=O)(=O)c1ccc2c(c1)OCCO2,> 26 µM (inactive)
2,C[C@@H]1CN([C@@H](C)CO)C(=O)c2cccc(NC(=O)Nc3cccc4ccccc34)c2O[C@H]1CN(C)S(=O)(=O)c1ccc2c(n1)N(C)CCO2,> 26 µM (inactive)
3,COc1ccc(S(=O)(=O)N(C)C[C@@H]2Oc3c(NC(=O)Nc4cccc5ccccc45)cccc3C(=O)N([C@H](C)CO)C[C@H]2C)cc1,> 23.5 µM (inactive)
4,COc1ccc(S(=O)(=O)N(C)C[C@@H]2Oc3c(NC(=O)Nc4ccccc4)cccc3C(=O)N([C@@H](C)CO)C[C@H]2C)cc1,> 26 µM (inactive)
